Laboratory results taken from ChEMBL document CHEMBL1926642, “Relevance of the C-5 position to schweinfurthin induced cytotoxicity” (2011).

How the values were obtained:
Format in all cases: functional
[1] = system: HL-60(TB); experiment: Growth inhibition of human HL-60(TB) cells after 48 hrs by sulforhodamine B assay; details: HL-60, 48 h
How it was run: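 Run in the NCI 60 cell-line screen as the full 5-dose assay that follows initial single-dose testing; GI50 is read from the dose series.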

[2] = system: K562; experiment: Growth inhibition of human K562 cells after 48 hrs by sulforhodamine B assay; details: K562, 48 h
[3] = system: RPMI-8226; experiment: Growth inhibition of human RPMI8226 cells after 48 hrs by sulforhodamine B assay; details: RPMI-8226, 48 h
[4] = system: EKVX; experiment: Growth inhibition of human EKVX cells after 48 hrs by sulforhodamine B assay
[5] = system: NCI-H226; experiment: Growth inhibition of human NCI-H226 cells after 48 hrs by sulforhodamine B assay; details: NCI-H226, 48 h
[6] = system: NCI-H322M; experiment: Growth inhibition of human NCI-H322M cells after 48 hrs by sulforhodamine B assay
[7] = system: NCI-H460; experiment: Growth inhibition of human NCI-H460 cells after 48 hrs by sulforhodamine B assay; details: NCI-H460, 48 h
[8] = system: NCI-H522; experiment: Growth inhibition of human NCI-H522 cells after 48 hrs by sulforhodamine B assay; details: NCI-H522, 48 h
[9] = system: COLO 205; experiment: Growth inhibition of human COLO205 cells after 48 hrs by sulforhodamine B assay; details: COLO 205, 48 h
[10] = system: HCC 2998; experiment: Growth inhibition of human HCC2998 cells after 48 hrs by sulforhodamine B assay; details: HCC 2998, 48 h
[11] = system: HCT-15; experiment: Growth inhibition of human HCT15 cells after 48 hrs by sulforhodamine B assay; details: HCT-15, 48 h
[12] = system: KM12; experiment: Growth inhibition of human KM12 cells after 48 hrs by sulforhodamine B assay; details: KM12, 48 h
[13] = system: SF-268; experiment: Growth inhibition of human SF268 cells after 48 hrs by sulforhodamine B assay; details: SF-268, 48 h
[14] = system: SF-295; experiment: Growth inhibition of human SF295 cells after 48 hrs by sulforhodamine B assay; details: SF-295, 48 h
[15] = system: SNB-19; experiment: Growth inhibition of human SNB19 cells after 48 hrs by sulforhodamine B assay; details: SNB-19, 48 h
[16] = system: SNB-75; experiment: Growth inhibition of human SNB75 cells after 48 hrs by sulforhodamine B assay; details: SNB-75, 48 h
[17] = system: LOX IMVI; experiment: Growth inhibition of human LOXIMVI cells after 48 hrs by sulforhodamine B assay
[18] = system: M14; experiment: Growth inhibition of human M14 cells after 48 hrs by sulforhodamine B assay; details: M14, 48 h
[19] = system: SK-MEL-2; experiment: Growth inhibition of human SK-MEL-2 cells after 48 hrs by sulforhodamine B assay; details: SK-MEL-2, 48 h
[20] = system: SK-MEL-28; experiment: Growth inhibition of human SK-MEL-28 cells after 48 hrs by sulforhodamine B assay; details: SK-MEL-28, 48 h
[21] = system: SK-MEL-5; experiment: Growth inhibition of human SK-MEL-5 cells after 48 hrs by sulforhodamine B assay; details: SK-MEL-5, 48 h
[22] = system: UACC-257; experiment: Growth inhibition of human UACC257 cells after 48 hrs by sulforhodamine B assay; details: UACC-257, 48 h
[23] = system: UACC-62; experiment: Growth inhibition of human UACC62 cells after 48 hrs by sulforhodamine B assay; details: UACC-62, 48 h
[24] = system: IGROV-1; experiment: Growth inhibition of human IGROV1 cells after 48 hrs by sulforhodamine B assay; details: IGROV-1, 48 h
[25] = system: OVCAR-3; experiment: Growth inhibition of human OVCAR3 cells after 48 hrs by sulforhodamine B assay; details: OVCAR-3, 48 h
[26] = system: OVCAR-4; experiment: Growth inhibition of human OVCAR4 cells after 48 hrs by sulforhodamine B assay; details: OVCAR-4, 48 h
[27] = system: NCI/ADR-RES; experiment: Growth inhibition of human NCI/ADR-RES cells after 48 hrs by sulforhodamine B assay
[28] = system: SK-OV-3; experiment: Growth inhibition of human SKOV3 cells after 48 hrs by sulforhodamine B assay; details: SK-OV-3, 48 h
[29] = system: 786-0; experiment: Growth inhibition of human 786-0 cells after 48 hrs by sulforhodamine B assay; details: 786-0, 48 h
[30] = system: CAKI-1; experiment: Growth inhibition of human Caki1 cells after 48 hrs by sulforhodamine B assay; details: CAKI-1, 48 h
[31] = system: SN12C; experiment: Growth inhibition of human SN12C cells after 48 hrs by sulforhodamine B assay
[32] = system: T47D; experiment: Growth inhibition of human T47D cells after 48 hrs by sulforhodamine B assay
[33] = read-out: pLC50 (the source's name) (converted)

Work on `COc1cc(/C=C/c2cc3c(c(SC)c2)O[C@]2(C)CC[C@@H](O)C(C)(C)[C@H]2C3)cc(O)c1C/C=C(\C)CCC=C(C)C` yielded a GI50 [1] of 5.13 µM, a CC50 [1, 33] of over 100 µM and a TGI ([1]; read-out: pTGI (converted)) of 36.3 µM. For the same compound, the GI50 [2] was 4.27 µM, the LC50 [2] was over 100 µM and the TGI ([2]; read-out: pTGI (converted)) was over 100 µM. The GI50 [3] was 2.34 µM, the LC50 [3] was over 100 µM and the TGI ([3]; read-out: pTGI (converted)) was 8.91 µM. For the same compound, the GI50 [4] was 40.7 µM, the LC50 (50% lethal concentration) [4] was over 100 µM and the TGI ([4]; read-out: pTGI (converted)) was over 100 µM. The GI50 [5] was 15.1 µM, the LC50 [5] was over 100 µM and the TGI ([5]; read-out: pTGI (converted)) was 39.8 µM. For the same compound, the GI50 [6] was 51.3 µM, the LC50 [6] was over 100 µM and the TGI ([6]; read-out: pTGI (converted)) was over 100 µM. For the same compound, the GI50 [7] was 3.47 µM, the LC50 (concentration killing 50% of cells) [7] was 51.3 µM and the TGI ([7]; read-out: pTGI (converted)) was 13.8 µM. The GI50 [8] was 12 µM, the LC50 [8] was 93.3 µM and the TGI ([8]; read-out: pTGI (converted)) was 33.1 µM. For the same compound, the GI50 [9] was 1.35 µM, the LC50 [9] was 7.08 µM and the TGI ([9]; read-out: pTGI (converted)) was 3.09 µM. The GI50 [10] was 12 µM, the LC50 [10] was over 100 µM and the TGI ([10]; read-out: pTGI (converted)) was 38.9 µM. The GI50 [11] was 2.95 µM, the LC50 [11] was 72.4 µM and the TGI ([11]; read-out: pTGI (converted)) was 8.91 µM. It also gave a GI50 [12] of 4.27 µM, an LC50 [12] of 83.2 µM and a TGI ([12]; read-out: pTGI (converted)) of 20.4 µM. It also gave a GI50 [13] of 7.41 µM, an LC50 [13] of over 100 µM and a TGI ([13]; read-out: pTGI (converted)) of 61.7 µM. It also gave an LC50 [14] of over 100 µM, a GI50 ([14]; read-out: GI50) of 3.8 µM and a GI50 ([14]; read-out: pGI50 (converted)) of 3.02 µM. The TGI ([14]; read-out: pTGI (converted)) was 25.1 µM, the GI50 [15] was 28.2 µM and the LC50 [15] was over 100 µM. The TGI ([15]; read-out: pTGI (converted)) was over 100 µM, the GI50 [16] was 3.8 µM and the LC50 [16] was over 100 µM. For the same compound, the TGI ([16]; read-out: pTGI (converted)) was 33.1 µM, the GI50 [17] was 4.37 µM and the LC50 [17] was 47.9 µM. For the same compound, the TGI ([17]; read-out: pTGI (converted)) was 13.2 µM, the GI50 [18] was 8.13 µM and the LC50 [18] was 95.5 µM. It also gave a TGI ([18]; read-out: pTGI (converted)) of 28.8 µM, a GI50 [19] of 12.6 µM and an LC50 [19] of 69.2 µM. The TGI ([19]; read-out: pTGI (converted)) was 29.5 µM, the GI50 [20] was 12.3 µM and the CC50 [20, 33] was over 100 µM. It also gave a TGI ([20]; read-out: pTGI (converted)) of 34.7 µM, a GI50 [21] of 9.77 µM and an LC50 [21] of 55 µM. The TGI ([21]; read-out: pTGI (converted)) was 23.4 µM, the GI50 [22] was 14.5 µM and the LC50 [22] was over 100 µM. The TGI ([22]; read-out: pTGI (converted)) was 64.6 µM, the GI50 [23] was 7.08 µM and the LC50 (50% lethal concentration) [23] was over 100 µM. It also gave a TGI ([23]; read-out: pTGI (converted)) of 28.8 µM, a GI50 [24] of 39.8 µM and an LC50 [24] of over 100 µM. For the same compound, the TGI ([24]; read-out: pTGI (converted)) was over 100 µM, the GI50 [25] was 5.89 µM and the LC50 [25] was 43.7 µM. The TGI ([25]; read-out: pTGI (converted)) was 18.2 µM, the GI50 [26] was 23.4 µM and the LC50 [26] was over 100 µM. The TGI ([26]; read-out: pTGI (converted)) was over 100 µM, the GI50 [27] was 11 µM and the LC50 [27] was over 100 µM. For the same compound, the TGI ([27]; read-out: pTGI (converted)) was 38 µM, the GI50 [28] was 7.94 µM and the LC50 [28] was over 100 µM. For the same compound, the TGI ([28]; read-out: pTGI (converted)) was 43.7 µM, the GI50 [29] was 5.01 µM and the CC50 [29, 33] was 67.6 µM. The TGI ([29]; read-out: pTGI (converted)) was 21.4 µM, the GI50 [30] was 27.5 µM and the LC50 [30] was over 100 µM. It also gave a TGI ([30]; read-out: pTGI (converted)) of over 100 µM, a GI50 [31] of 10.5 µM and an LC50 [31] of over 100 µM. For the same compound, the TGI ([31]; read-out: pTGI (converted)) was 32.4 µM, the GI50 [32] was 14.5 µM and the LC50 [32] was over 100 µM. For the same compound, the TGI ([32]; read-out: pTGI (converted)) was 67.6 µM.
